The values below come from ChEMBL document CHEMBL1629686, “Substrate selectivity and a novel role in inhibitor discrimination by residue 237 in the KPC-2 beta-lactamase” (Antimicrob Agents Chemother, 2010).

For assay [1], the system named is Klebsiella pneumoniae. Description: Activity of Klebsiella pneumoniae 1534 beta-lactamase KPC-2 T237S mutant by spectrophotometric analysis. In a few lines:
(§1)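 Purified KPC-2 variant enzymes (periplasmic lysate from E. coli, preparative isoelectric focusing). Hydrolysis followed by diode-array spectrophotometry in 10 mM PBS, pH 7.4, room temperature. Enzyme at 10 nM with substrate in molar excess for pseudo-first-order conditions. Vmax and Km came from a nonlinear least-squares Michaelis-Menten fit.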

The subject of assay [2] is Klebsiella pneumoniae. As to the kind of experiment: Activity of Klebsiella pneumoniae 1534 beta-lactamase KPC-2 T237A mutant by spectrophotometric analysis. In a few lines:
as §1

Assay [3] relates to Klebsiella pneumoniae. As to the kind of experiment: Ratio of Kcat/Km for Klebsiella pneumoniae 1534 beta-lactamase KPC-2 T237A mutant by spectrophotometric analysis. In a few lines:
as §1

The subject of assay [4] is Klebsiella pneumoniae. Description: Antimicrobial activity against Klebsiella pneumoniae 1534 expressing beta-lactamase KPC-2 by agar dilution method in presence of beta-lactamase inhibitor Tazobactam. It counts as functional. In a few lines: (§2)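 LB agar dilution MIC following CLSI criteria, inoculated with a Steers replicator. Tested as piperacillin-tazobactam at a fixed 8:1 ratio.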
Background: In agar dilution, organisms are placed on agar that contains the substance at set levels.

Assay [5] relates to Escherichia coli. Description: Antimicrobial activity against Escherichia coli DH10B harboring plasmid pBC SK(+) carrying wild type beta-lactamase KPC-2 by agar dilution method in presence of beta-lactamase inhibitor Tazobactam. The format is functional. Particulars: K-12 DH10B. In a few lines:
(§3)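 LB agar dilution MICs by CLSI criteria, inoculated with a Steers replicator. […] Strains were E. coli DH10B with or without pBC SK(+) carrying wild-type blaKPC-2 or a position 237 variant.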

Assay [6] concerns Escherichia coli. Description: Antimicrobial activity against Escherichia coli DH10B harboring beta-lactamase KPC-2 T237A mutant by agar dilution method in presence of beta-lactamase inhibitor Tazobactam. It counts as functional. Conditions: K-12 DH10B. In a few lines: as §3
Assay [7] has as its system Escherichia coli. As to the kind of experiment: Antimicrobial activity against Escherichia coli DH10B harboring beta-lactamase KPC-2 T237I mutant by agar dilution method in presence of beta-lactamase inhibitor Tazobactam. It counts as functional. Conditions: K-12 DH10B. In a few lines:
as §3

The subject of assay [8] is Escherichia coli. Description: Antimicrobial activity against Escherichia coli DH10B harboring beta-lactamase KPC-2 T237L mutant by agar dilution method in presence of beta-lactamase inhibitor Tazobactam. Particulars: K-12 DH10B. It counts as functional. In a few lines:
as §3

Assay [9] concerns Escherichia coli. As to the kind of experiment: Antimicrobial activity against Escherichia coli DH10B harboring beta-lactamase KPC-2 T237V mutant by agar dilution method in presence of beta-lactamase inhibitor Tazobactam. The format is functional. Particulars: K-12 DH10B. In a few lines: as §3
Assay [10] deals with Escherichia coli. Description: Antimicrobial activity against Escherichia coli DH10B harboring beta-lactamase KPC-2 T237N mutant by agar dilution method in presence of beta-lactamase inhibitor Tazobactam. Conditions: K-12 DH10B. The format is functional. In a few lines: as §3
The subject of assay [11] is Escherichia coli. Description: Antimicrobial activity against Escherichia coli DH10B harboring beta-lactamase KPC-2 T237P mutant by agar dilution method in presence of beta-lactamase inhibitor Tazobactam. Particulars: K-12 DH10B. It counts as functional. In a few lines:
as §3

The test system of assay [12] is Escherichia coli. As to the kind of experiment: Antimicrobial activity against Escherichia coli DH10B harboring beta-lactamase KPC-2 T237S mutant by agar dilution method in presence of beta-lactamase inhibitor Tazobactam. It counts as functional. Conditions: K-12 DH10B. In a few lines:
as §3

Assay [13] has as its system Escherichia coli. Description: Antimicrobial activity against Escherichia coli DH10B harboring beta-lactamase KPC-2 T237D mutant by agar dilution method in presence of beta-lactamase inhibitor Tazobactam. The format is functional. Particulars: K-12 DH10B. In a few lines:
as §3

Assay [14] relates to Escherichia coli. Description: Antimicrobial activity against Escherichia coli DH10B harboring beta-lactamase KPC-2 T237R mutant by agar dilution method in presence of beta-lactamase inhibitor Tazobactam. It counts as functional. Conditions: K-12 DH10B. In a few lines:
as §3

The subject of assay [15] is Escherichia coli. Description: Antimicrobial activity against Escherichia coli DH10B by agar dilution method in presence of beta-lactamase inhibitor Tazobactam. Conditions: K-12 DH10B. The format is functional. In a few lines:
as §3

Assay [16] deals with Escherichia coli. As to the kind of experiment: Antimicrobial activity against Escherichia coli DH10B harboring plasmid […] by agar dilution method in presence of beta-lactamase inhibitor Tazobactam. The format is functional. Particulars: K-12 DH10B. In a few lines:
as §2

The test system of assay [17] is Escherichia coli. Description: Antimicrobial activity against Escherichia coli DH10B harboring plasmid pBR322-catI carrying beta-lactamase KPC-2 by agar dilution method in presence of beta-lactamase inhibitor clavulanic acid. Particulars: K-12 DH10B. It counts as functional.
Assay [18] relates to Escherichia coli. Description: Antimicrobial activity against Escherichia coli DH10B harboring plasmid pBC SK(+) carrying wild type beta-lactamase KPC-2 by agar dilution method in presence of beta-lactamase inhibitor Sulbactam. The format is functional. Conditions: K-12 DH10B. In a few lines:
(§4)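 LB agar dilution MICs by CLSI criteria, applied with a Steers replicator. […] Hosts were E. coli DH10B carrying pBC SK(+) with wild-type blaKPC-2 or a position 237 variant.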

In assay [19] the test system is Escherichia coli. Description: Antimicrobial activity against Escherichia coli DH10B harboring beta-lactamase KPC-2 T237I mutant by agar dilution method in presence of beta-lactamase inhibitor clavulanic acid. The format is functional. Particulars: K-12 DH10B. In a few lines: as §4
Assay [20] deals with Escherichia coli. Description: Antimicrobial activity against Escherichia coli DH10B harboring beta-lactamase KPC-2 T237L mutant by agar dilution method in presence of beta-lactamase inhibitor clavulanic acid. Conditions: K-12 DH10B. It counts as functional. In a few lines:
as §4

The subject of assay [21] is Escherichia coli. Description: Antimicrobial activity against Escherichia coli DH10B harboring beta-lactamase KPC-2 T237F mutant by agar dilution method in presence of beta-lactamase inhibitor Sulbactam. Particulars: K-12 DH10B. It counts as functional. In a few lines: as §4
In assay [22] the test system is Escherichia coli. As to the kind of experiment: Antimicrobial activity against Escherichia coli DH10B harboring beta-lactamase KPC-2 T237W mutant by agar dilution method in presence of beta-lactamase inhibitor clavulanic acid. Particulars: K-12 DH10B. It counts as functional. In a few lines: (§5)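 LB agar dilution MICs per CLSI criteria, inoculated with a Steers replicator. […] Strains: E. coli DH10B alone, DH10B carrying empty pBC SK(+), or DH10B carrying pBC SK(+)-blaKPC-2 position 237 variants made by site-saturation mutagenesis and confirmed by sequencing. Plasmid selection used 20 mg/liter chloramphenicol.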

Assay [23] relates to Escherichia coli. Description: Antimicrobial activity against Escherichia coli DH10B harboring beta-lactamase KPC-2 T237W mutant by agar dilution method in presence of beta-lactamase inhibitor Sulbactam. It counts as functional. Conditions: K-12 DH10B. In a few lines: as §4
Assay [24] has as its system Escherichia coli. As to the kind of experiment: Antimicrobial activity against Escherichia coli DH10B harboring beta-lactamase KPC-2 T237N mutant by agar dilution method in presence of beta-lactamase inhibitor Sulbactam. The format is functional. Conditions: K-12 DH10B. In a few lines: as §4
The test system of assay [25] is Escherichia coli. As to the kind of experiment: Antimicrobial activity against Escherichia coli DH10B harboring beta-lactamase KPC-2 T237S mutant by agar dilution method in presence of beta-lactamase inhibitor clavulanic acid. Conditions: K-12 DH10B. It counts as functional. In a few lines: as §4
In assay [26] the test system is Escherichia coli. As to the kind of experiment: Antimicrobial activity against Escherichia coli DH10B harboring beta-lactamase KPC-2 T237D mutant by agar dilution method in presence of beta-lactamase inhibitor clavulanic acid. Particulars: K-12 DH10B. The format is functional. In a few lines: as §4
Assay [27] has as its system Escherichia coli. As to the kind of experiment: Antimicrobial activity against Escherichia coli DH10B harboring beta-lactamase KPC-2 T237E mutant by agar dilution method in presence of beta-lactamase inhibitor clavulanic acid. It counts as functional. Conditions: K-12 DH10B. In a few lines:
as §4

Assay [28] deals with Escherichia coli. As to the kind of experiment: Antimicrobial activity against Escherichia coli DH10B harboring beta-lactamase KPC-2 T237E mutant by agar dilution method in presence of beta-lactamase inhibitor Sulbactam. It counts as functional. Conditions: K-12 DH10B. In a few lines: as §4
The subject of assay [29] is Escherichia coli. Description: Antimicrobial activity against Escherichia coli DH10B harboring beta-lactamase KPC-2 T237H mutant by agar dilution method in presence of beta-lactamase inhibitor clavulanic acid. It counts as functional. Particulars: K-12 DH10B. In a few lines:
as §4

Assay [30] deals with Escherichia coli. Description: Antimicrobial activity against Escherichia coli DH10B harboring beta-lactamase KPC-2 T237H mutant by agar dilution method in presence of beta-lactamase inhibitor Sulbactam. The format is functional. Conditions: K-12 DH10B. In a few lines: as §4
Assay [31] relates to Escherichia coli. As to the kind of experiment: Antimicrobial activity against Escherichia coli DH10B harboring beta-lactamase KPC-2 T237K mutant by agar dilution method in presence of beta-lactamase inhibitor Sulbactam. The format is functional. Conditions: K-12 DH10B. In a few lines: as §4
The subject of assay [32] is Escherichia coli. Description: Antimicrobial activity against Escherichia coli DH10B harboring beta-lactamase KPC-2 T237R mutant by agar dilution method in presence of beta-lactamase inhibitor clavulanic acid. It counts as functional. Particulars: K-12 DH10B. In a few lines: as §5
The subject of assay [33] is Escherichia coli. As to the kind of experiment: Antimicrobial activity against Escherichia coli DH10B harboring beta-lactamase KPC-2 T237R mutant by agar dilution method in presence of beta-lactamase inhibitor Sulbactam. Conditions: K-12 DH10B. It counts as functional. In a few lines: as §5
Assay [34] relates to Klebsiella pneumoniae. Description: microbe, parasite or virus in culture. Conditions: 1534.

Each structure is given as a SMILES string. In brackets after ≈: the same amount, converted by molar mass.

Turning to `CCN1CCN(C(=O)N[C@@H](C(=O)N[C@@H]2C(=O)N3[C@@H]2SC(C)(C)[C@@H]3C(=O)O)c2ccccc2)C(=O)C1=O` [PIPERACILLIN], the Km came out at 6 µM in the assay on Klebsiella pneumoniae [1] and 12 µM in the assay with Klebsiella pneumoniae [2]. Besides, the kcat in the assay with Klebsiella pneumoniae [1] and in the assay on Klebsiella pneumoniae [2] was 42 s⁻¹ each time. Further, the kcat/Km with Klebsiella pneumoniae [3] was determined as 3.5e+06 M⁻¹ s⁻¹. Also, the MIC in the assay on Klebsiella pneumoniae [4] is 64 µg/mL; in the assay with Escherichia coli [5], 8 µg/mL; with Escherichia coli [6], 4 µg/mL; in the assay on Escherichia coli [7], 1 µg/mL; in the assay on Escherichia coli [8], 2 µg/mL; with Escherichia coli [9], 2 µg/mL. The MIC in the assay on Escherichia coli [10] is 1 µg/mL; in the assay on Escherichia coli [11], 0.5 µg/mL; in the assay with Escherichia coli [12], 8 µg/mL; in the assay with Escherichia coli [13] it was 1 µg/mL; in the assay with Escherichia coli [14] it was 0.5 µg/mL; in the assay with Escherichia coli [15] it was 0.5 µg/mL. Further, in the assay on Escherichia coli [16], the MIC is 0.5 µg/mL.

Regarding `CC1(C)S[C@@H]2[C@H](NC(=O)[C@H](N)c3ccccc3)C(=O)N2[C@H]1C(=O)O` [AMPICILLIN], the MIC with Escherichia coli [17] was 32 µg/mL; with Escherichia coli [18], 128 µg/mL; with Escherichia coli [19], 8 µg/mL; in the assay on Escherichia coli [20] it was 8 µg/mL; in the assay with Escherichia coli [21], 8 µg/mL; with Escherichia coli [22] it was 1 µg/mL. For the same compound, the MIC in the assay on Escherichia coli [23] came out at 8 µg/mL; in the assay with Escherichia coli [24], 8 µg/mL; in the assay with Escherichia coli [25] it was 4 µg/mL; in the assay with Escherichia coli [26], 8 µg/mL; with Escherichia coli [27] it was 8 µg/mL; in the assay with Escherichia coli [28], 8 µg/mL. The MIC with Escherichia coli [29] stood at 4 µg/mL; in the assay with Escherichia coli [30] it was 16 µg/mL; in the assay on Escherichia coli [31] it was 4 µg/mL; with Escherichia coli [32], 1 µg/mL; in the assay on Escherichia coli [33], 1 µg/mL; against Klebsiella pneumoniae [34], 512 µg/mL (≈ 1470 µM).

As a reminder, the Km is the substrate concentration at which the rate is half of its maximum. One may read the kcat as the number of substrate molecules converted per active site and unit of time at saturation. In general, kcat/Km refers to the turnover number divided by the Michaelis constant.
